# Laboratory results taken from ChEMBL document CHEMBL5724801, “EUbOPEN Chemogenomics Library - Multiplex” (2024).
# Where “and” joins values, the source holds several entries; their conditions need not be identical. Equal values may be shown once.
# System: U2OS
# Assay: Multiplex assay against U2OS
# Assay type: toxicity, cell-based
# Settings: human
# In short: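 At seeding, live cells were stained with Hoechst33342, BioTracker Green Microtubule Cytoskeleton Dye, MitoTracker Red and Annexin V Alexa Fluor 680. After compound addition they were imaged on a CQ1 microscope at 37°C and 5% CO2, and CellPathfinder machine-learning gating sorted them into Hoechst high-intensity objects or normal cells, with normal cells further split into healthy, pyknosed or fragmented nuclei and pyknosed cells into mitotic or apoptotic. Tubulin, mitochondrial-mass and membrane-permeability phenotypes are given as per cents of cells with healthy nuclei.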
# [1] = 12 h, 1 µM, compound concentration 1 uM
# [2] = 12 h, 10 µM, compound concentration 10 uM
# [3] = 24 h, 1 µM, compound concentration 1 uM
# [4] = 24 h, 10 µM, compound concentration 10 uM
# [5] = 48 h, 1 µM, compound concentration 1 uM
# [6] = 48 h, 10 µM, compound concentration 10 uM
smiles,measurement,setting,value
CCOc1ccccc1C(=O)NCC1(N2CCN(CC)CC2)CCCCC1,Population Apoptotic (%),[1],45.83% and 31.82%
same,Population Fragmented Nuclei (%),[1],1.72% and 5.19%
same,Population Healthy Nuclei (%),[1],91.38% and 78.52%
same,Population Hoechst High Intensity Objects (%),[1],0%
same,Population Membrane Permeable-Phenotype (%),[1],1.26% and 8.49%
same,Population Mitotic Cells (%),[1],54.17% and 68.18%
same,Population Normal (%),[1],100%
same,Population Pyknosed Nuclei (%),[1],6.9% and 16.3%
same,Population Tubulin-Different-Phenotype (%),[1],0.63% and 0.94%
same,Total Cell Count,[1],348 and 135
same,Population Apoptotic (%),[2],35% and 23.68%
same,Population Fragmented Nuclei (%),[2],1.81% and 4.03%
same,Population Healthy Nuclei (%),[2],80.05% and 70.47%
same,Population Hoechst High Intensity Objects (%),[2],0.23% and 0%
same,Population Membrane Permeable-Phenotype (%),[2],16.15% and 31.43%
same,Population Mitotic Cells (%),[2],65% and 76.32%
same,Population Normal (%),[2],99.77% and 100%
same,Population Pyknosed Nuclei (%),[2],18.14% and 25.5%
same,Population Tubulin-Different-Phenotype (%),[2],49.86% and 44.76%
same,Total Cell Count,[2],442 and 149
same,Population Apoptotic (%),[3],46.15% and 50%
same,Population Fragmented Nuclei (%),[3],1.89% and 5.62%
same,Population Healthy Nuclei (%),[3],87.16% and 80.62%
same,Population Hoechst High Intensity Objects (%),[3],0%
same,Population Membrane Permeable-Phenotype (%),[3],1.21% and 8.53%
same,Population Mitochondria Different-Phenotype (%),[3],0% and 12.4%
same,Population Mitotic Cells (%),[3],53.85% and 50%
same,Population Normal (%),[3],100%
same,Population Pyknosed Nuclei (%),[3],10.95% and 13.75%
same,Population Tubulin-Different-Phenotype (%),[3],0.48% and 1.55%
same,Total Cell Count,[3],475 and 160
same,Population Apoptotic (%),[4],52.04% and 44.44%
same,Population Fragmented Nuclei (%),[4],2.49% and 6.29%
same,Population Healthy Nuclei (%),[4],80.07% and 65.41%
same,Population Hoechst High Intensity Objects (%),[4],0%
same,Population Membrane Permeable-Phenotype (%),[4],8% and 10.58%
same,Population Mitotic Cells (%),[4],47.96% and 55.56%
same,Population Normal (%),[4],100%
same,Population Pyknosed Nuclei (%),[4],17.44% and 28.3%
same,Population Tubulin-Different-Phenotype (%),[4],29.33% and 41.35%
same,Population Apoptotic (%),[5],37.84% and 48.15%
same,Population Fragmented Nuclei (%),[5],2.6% and 4.8%
same,Population Healthy Nuclei (%),[5],88.67% and 71.62%
same,Population Hoechst High Intensity Objects (%),[5],0%
same,Population Membrane Permeable-Phenotype (%),[5],1.33% and 6.1%
same,Population Mitotic Cells (%),[5],62.16% and 51.85%
same,Population Normal (%),[5],100%
same,Population Pyknosed Nuclei (%),[5],8.74% and 23.58%
same,Population Tubulin-Different-Phenotype (%),[5],0.93% and 3.05%
same,Population Apoptotic (%),[6],58.2% and 70.77%
same,Population Fragmented Nuclei (%),[6],2.88% and 5.66%
same,Population Healthy Nuclei (%),[6],83.08% and 63.68%
same,Population Hoechst High Intensity Objects (%),[6],0.11% and 0%
same,Population Mitotic Cells (%),[6],41.8% and 29.23%
same,Population Normal (%),[6],99.89% and 100%
same,Population Pyknosed Nuclei (%),[6],14.04% and 30.66%
same,Population Tubulin-Different-Phenotype (%),[6],15.24% and 28.89%
CN1CCN2c3ccccc3Cc3ccccc3C2C1.Cl (configuration not stated) [MIANSERIN HYDROCHLORIDE],Population Apoptotic (%),[1],91% and 83%
same,Population Fragmented Nuclei (%),[1],35% and 16%
same,Population Healthy Nuclei (%),[1],56% and 77%
same,Population Hoechst High Intensity Objects (%),[1],3% and 1%
same,Population Membrane Permeable-Phenotype (%),[1],7% and 3%
same,Population Mitochondria Different-Phenotype (%),[1],4% and 3%
same,Population Mitotic Cells (%),[1],8% and 16%
same,Population Normal (%),[1],96% and 98%
same,Population Pyknosed Nuclei (%),[1],7% and 5%
same,Population Tubulin-Different-Phenotype (%),[1],5% and 2%
same,Total Cell Count,[1],162 and 109
same,Population Apoptotic (%),[2],78% and 86%
same,Population Fragmented Nuclei (%),[2],23% and 12%
same,Population Healthy Nuclei (%),[2],68% and 77%
same,Population Hoechst High Intensity Objects (%),[2],2% and 1%
same,Population Membrane Permeable-Phenotype (%),[2],7% and 1%
same,Population Mitochondria Different-Phenotype (%),[2],3% and 2%
same,Population Mitotic Cells (%),[2],21% and 13%
same,Population Normal (%),[2],97% and 98%
same,Population Pyknosed Nuclei (%),[2],8% and 10%
same,Population Tubulin-Different-Phenotype (%),[2],4% and 0%
same,Total Cell Count,[2],277 and 152
same,Population Apoptotic (%),[3],88% and 75%
same,Population Fragmented Nuclei (%),[3],34% and 23%
same,Population Healthy Nuclei (%),[3],56% and 70%
same,Population Hoechst High Intensity Objects (%),[3],1% and 2%
same,Population Membrane Permeable-Phenotype (%),[3],6% and 4%
same,Population Mitochondria Different-Phenotype (%),[3],1% and 3%
same,Population Mitotic Cells (%),[3],11% and 25%
same,Population Normal (%),[3],98% and 97%
same,Population Pyknosed Nuclei (%),[3],8% and 5%
same,Population Tubulin-Different-Phenotype (%),[3],4% and 3%
same,Total Cell Count,[3],197 and 142
same,Population Apoptotic (%),[4],69% and 93%
same,Population Fragmented Nuclei (%),[4],21% and 13%
same,Population Healthy Nuclei (%),[4],68% and 77%
same,Population Hoechst High Intensity Objects (%),[4],1% and 2%
same,Population Membrane Permeable-Phenotype (%),[4],9% and 7%
same,Population Mitochondria Different-Phenotype (%),[4],2% and 3%
same,Population Normal (%),[4],98% and 97%
same,Population Pyknosed Nuclei (%),[4],10% and 8%
same,Population Tubulin-Different-Phenotype (%),[4],2%
same,Total Cell Count,[4],319 and 183
same,Population Apoptotic (%),[5],78%
same,Population Fragmented Nuclei (%),[5],28% and 19%
same,Population Healthy Nuclei (%),[5],65% and 71%
same,Population Hoechst High Intensity Objects (%),[5],2% and 1%
same,Population Membrane Permeable-Phenotype (%),[5],5% and 4%
same,Population Mitochondria Different-Phenotype (%),[5],2% and 3%
same,Population Mitotic Cells (%),[5],21%
same,Population Normal (%),[5],97% and 98%
same,Population Pyknosed Nuclei (%),[5],5% and 9%
same,Population Tubulin-Different-Phenotype (%),[5],4% and 2%
same,Total Cell Count,[5],269 and 206
same,Population Apoptotic (%),[6],91% and 87%
same,Population Fragmented Nuclei (%),[6],18% and 15%
same,Population Healthy Nuclei (%),[6],71% and 73%
same,Population Hoechst High Intensity Objects (%),[6],4% and 2%
same,Population Membrane Permeable-Phenotype (%),[6],4%
same,Population Mitochondria Different-Phenotype (%),[6],2% and 3%
same,Population Mitotic Cells (%),[6],8% and 12%
same,Population Normal (%),[6],95% and 97%
same,Population Pyknosed Nuclei (%),[6],9% and 11%
same,Population Tubulin-Different-Phenotype (%),[6],1% and 2%
same,Total Cell Count,[6],397 and 285
